Only a sample is shown.
Apaf-1 act – activators of human Apaf-1 apoptosome | O14727 | Apaf-1 apoptosome caspase-3 activation, DEVD-Rh110 fluorescence; active compounds read low | activity change, negative = activation, % at 20 µM | 0.31% of 330,000 active;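 active means activity change at or below -40% at 20 µM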
Target sequence (O14727 whole entry, looked up): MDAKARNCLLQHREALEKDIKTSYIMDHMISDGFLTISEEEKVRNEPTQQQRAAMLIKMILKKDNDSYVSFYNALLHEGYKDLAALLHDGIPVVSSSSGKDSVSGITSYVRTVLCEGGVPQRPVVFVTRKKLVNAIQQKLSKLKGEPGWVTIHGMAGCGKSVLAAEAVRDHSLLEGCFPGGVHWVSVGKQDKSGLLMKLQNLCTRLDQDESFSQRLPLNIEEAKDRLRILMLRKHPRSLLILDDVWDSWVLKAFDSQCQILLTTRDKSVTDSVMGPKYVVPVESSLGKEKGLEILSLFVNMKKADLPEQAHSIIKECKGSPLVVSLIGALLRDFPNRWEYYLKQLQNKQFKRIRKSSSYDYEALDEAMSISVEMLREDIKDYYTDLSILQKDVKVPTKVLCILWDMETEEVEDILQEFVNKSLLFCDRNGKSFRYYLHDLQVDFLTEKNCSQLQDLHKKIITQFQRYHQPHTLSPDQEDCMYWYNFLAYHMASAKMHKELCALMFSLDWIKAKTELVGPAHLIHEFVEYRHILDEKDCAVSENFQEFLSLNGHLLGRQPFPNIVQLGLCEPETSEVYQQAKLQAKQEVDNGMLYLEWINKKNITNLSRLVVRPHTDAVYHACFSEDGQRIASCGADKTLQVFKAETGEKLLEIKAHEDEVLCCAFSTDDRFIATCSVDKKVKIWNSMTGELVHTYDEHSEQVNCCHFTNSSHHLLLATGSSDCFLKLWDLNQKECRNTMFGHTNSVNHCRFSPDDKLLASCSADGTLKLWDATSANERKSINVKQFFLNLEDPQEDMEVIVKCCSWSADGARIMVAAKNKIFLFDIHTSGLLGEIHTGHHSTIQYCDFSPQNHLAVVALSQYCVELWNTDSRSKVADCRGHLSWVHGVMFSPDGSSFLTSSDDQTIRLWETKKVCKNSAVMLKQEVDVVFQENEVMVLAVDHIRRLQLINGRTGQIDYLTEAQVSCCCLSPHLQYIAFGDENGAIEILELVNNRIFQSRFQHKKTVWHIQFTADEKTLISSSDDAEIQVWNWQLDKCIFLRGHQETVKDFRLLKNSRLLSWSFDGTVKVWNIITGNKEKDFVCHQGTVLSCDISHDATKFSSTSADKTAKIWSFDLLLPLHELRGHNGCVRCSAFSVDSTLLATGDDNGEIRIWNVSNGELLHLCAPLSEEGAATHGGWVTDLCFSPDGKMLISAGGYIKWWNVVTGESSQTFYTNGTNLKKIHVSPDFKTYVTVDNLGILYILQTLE
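System: Reconstituted apoptosome of Apaf-1, cytochrome c, caspase-9, procaspase-3 | Reagent: dATP, cytochrome c, and (Z-DEVD)2-Rh110 caspase-3 substrate | Times: 30 min compound preincubation and 50 min reaction, both room temperature | Detection: Caspase-3-released Rh110 fluorescence, 540 nm emission, 480 nm excitation | Measure: Caspase-3 activity via Apaf-1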
Rh110 interf act – interferes with Rh110 fluorescence, flagging false Apaf-1 activators; 980 tested, under 10 active; fluorescence interference (activity change), % at 20 µM, hits read low; Rh110 fluorescence interference, quenched caspase reaction, Ex480/Em540; shares compounds with Apaf-1 act;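 active means mean activity change at or below -40% when tested at 20 µM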
Apaf-1 act conf2 – Apaf-1 (human) activation, single-dose confirmed | 5% of 980 active | reconstituted apoptosome caspase-3 activity, DEVD-Rh110 fluorescence; active compounds read low | shares compounds with Apaf-1 act | activity change, negative = activation, % at 20 µM;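 active means mean activity change at or below -40%, meaning activation of 40% or more, at 20 µM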
Each line names hits and unclear results; the compound was inactive in the other large screens (follow-up assays come after a bar, where shown).

Cn1c(=O)c2c(nc(CN3CCc4ccccc4C3)n2Cc2cccc(Cl)c2)n(C)c1=O	none
OCc1cc(C(O)CNCCCCCCOCCCCc2ccccc2)ccc1O (stereo unspecified)	none
O=C(NC(Cc1ccccc1)C(=O)NCc1ccccn1)c1ccco1 (stereo unspecified)	Apaf-1 act -187.4 | Rh110 interf act inactive | Apaf-1 act conf2 inactive
O=C(Nc1ccccc1)N1CCC(C(=O)N2CCN(S(=O)(=O)c3cccc(F)c3)CC2)CC1	Apaf-1 act -50.5 | Rh110 interf act inactive | Apaf-1 act conf2 inactive
CCOC(=O)c1sc(NC(=O)c2ccco2)c(C#N)c1C	Apaf-1 act -211 | Rh110 interf act inactive | Apaf-1 act conf2 inactive
CCN(CC)CCN(C(=O)c1ccc2c(c1)CCCC2)c1nc2ccc(C)cc2s1	none
CC(Oc1cccc(Cl)c1)C(=O)Nc1cc(S(=O)(=O)N2CCOCC2)ccc1N1CCCCC1 (stereo unspecified)	none
O=C(Cc1ccccc1)NC1(O)C(=O)c2ccccc2C1=O	none
Cc1[nH][nH]c(=O)c1C(c1ccc(-c2ccc(Cl)c(Cl)c2)o1)c1c(C)[nH][nH]c1=O	none
Cc1[nH][nH]c(=O)c1C(c1ccc(-c2ccc(F)cc2)o1)c1c(C)[nH][nH]c1=O	none
Cc1ccc(-c2noc(CCC(=O)N3CCN(c4cccc(C(F)(F)F)c4)CC3)n2)cc1	none
CCOC12NC(=O)CC(=O)N1C(c1ccccc1)=CS2 (stereo unspecified)	Apaf-1 act -294 | Rh110 interf act inactive | Apaf-1 act conf2 inactive
C#CCOCCOCCOCCNc1nc(N2CCN(C(=O)C([C@@H](C)O)n3cc([C@@H](N)CCCCN)nn3)CC2)nc(N2CCN(C(=O)[C@H](CCCCN)n3cc([C@@H](N)CC(N)=O)nn3)CC2)n1 (stereo partly specified)	none
O=C1/C(=C\c2ccc(-c3ccccc3[N+](=O)[O-])o2)C(c2ccccc2)=NN1c1ccccc1	none
CCOC(=O)CCC(=O)NNC(=O)COc1ccc(C(C)C)cc1Br	Apaf-1 act -108 | Rh110 interf act inactive | Apaf-1 act conf2 inactive
CC(C)(C)c1cc(CCC(=O)Nc2ccncc2)cc(C(C)(C)C)c1O	Apaf-1 act -450.4 | Rh110 interf act inactive | Apaf-1 act conf2 inactive
CC(C)CCn1c(N)c(S(=O)(=O)c2cccs2)c2nc3ccccc3nc21	none
CCN1CCN(C2=C(NS(=O)(=O)c3ccccc3)C(=O)c3ccccc3C2=O)CC1	none
CCCCNc1c(-c2ccc(OC)c(SC(C)CC)c2)nc2cc(C)ccn12 (stereo unspecified)	none
O=C(c1ccc(Cl)c(S(=O)(=O)N2CCCCCC2)c1)N1CCCC(C(F)(F)F)C1 (stereo unspecified)	none
COc1ccccc1CNS(=O)(=O)c1ccc(-c2cc(C)no2)cc1	none
CC1CC(C)CN(CCCNC(=O)CN2C(=O)c3cccnc3Oc3ccc(Cl)cc32)C1 (stereo unspecified)	Apaf-1 act -148.2 | Rh110 interf act inactive | Apaf-1 act conf2 inactive
CC1CC(C)(C)NC(=O)O1 (stereo unspecified)	Apaf-1 act -88.4 | Rh110 interf act inactive | Apaf-1 act conf2 inactive
CC(=O)Nc1ccc(S(=O)(=O)Nc2nc3ccccc3nc2Nc2ccc(C(=O)O)c(O)c2)cc1	none
Cc1cc(-c2ccccc2C(=O)NC2CCCCC2)on1	Apaf-1 act -149 | Rh110 interf act inactive | Apaf-1 act conf2 inactive
CCc1ccc(NC2=CC(=O)C(=O)c3ccccc32)cc1	none
O=C1C=C(Nc2ccc(F)cc2)c2ccccc2C1=O	none
CCCCN(CC)c1nc(N)c2c(N)nc(OCC)cc2c1C#N	none
CN(C)c1ccnc2c[cH-]cc12.[Fe].c1ccc(-[c-]2[c-](-c3ccccc3)[c-](-c3ccccc3)[c-](-c3ccccc3)[c-]2-c2ccccc2)cc1 (stereo unspecified)	none
NCCN1CCN(S(=O)(=O)c2ccc([N+](=O)[O-])cc2)C=C1c1ccc(Cl)cc1	none
CN(C)CCCNC(=O)C[C@H]1C[C@H](C(=O)N2CCCCC2)[C@@]2(CCc3ccccc3)c3[nH]c4cc(-c5ccco5)ccc4c3CCN2C1=O	none
Nc1c(S(=O)(=O)c2cccs2)c2nc3ccccc3nc2n1CCc1ccccc1	none
CCCCNC1=CC(=O)C(=O)c2ccccc21	none
COc1cc(/C=N/N=C(N)N)ccc1OCc1ccc(Cl)cc1	none
CCCCn1c(NC(=O)c2ccc(F)cc2)c(C#N)c2nc3ccccc3nc21	none
Cc1ccc(S(=O)(=O)/N=C2\C=C(Nc3cccc(C(=O)O)c3)C(=O)c3ccccc32)cc1	none
O=[N+]([O-])c1c(Nc2ccccn2)cc(Cl)c2nonc12	none
Cc1ccc(S(=O)(=O)C(C#N)c2nc3ccccc3nc2N2CCCC2)cc1 (stereo unspecified)	none
CCOC(=O)c1c(NC(=O)CN2CCN(C(=O)c3ccco3)CC2)sc2c1CCCC2	none
O=[N+]([O-])c1cccc(C2(O)COc3ccccc3O2)c1 (stereo unspecified)	Apaf-1 act -83 | Rh110 interf act inactive | Apaf-1 act conf2 inactive
N#Cc1c(N)n(CCNC(=O)c2cccs2)c2nc3ccccc3nc12	none
CCn1c(=NC(=O)c2ccco2)sc2cccc(F)c21	Apaf-1 act -432 | Rh110 interf act inactive | Apaf-1 act conf2 inactive
COc1ccc(-c2ccc(C(c3c(C)[nH][nH]c3=O)c3c(C)[nH][nH]c3=O)o2)c([N+](=O)[O-])c1	none
CCOC(=O)N1CCC(N2Cc3cccc(C(=O)Nc4ccccc4OC)c3C2=O)CC1	Apaf-1 act -44 | Rh110 interf act inactive | Apaf-1 act conf2 inactive
Nc1ccc(C(=O)O)c(O)c1	none
Nc1c(N2CCCC2)cc(Cl)c2nonc12	none
O=C(O)c1cc(O)c2c(c1)[C@H]([C@H]1c3cc(C(=O)O)cc(O)c3C(=O)c3c(O[C@@H]4O[C@H](CO)[C@@H](O)[C@H](O)[C@H]4O)cccc31)c1cccc(OC3O[C@H](CO)[C@@H](O)[C@H](O)[C@H]3O)c1C2=O (stereo partly specified)	none
CCN1CCN(CCNC(=O)c2cn(C(C)c3ccccc3F)nn2)CC1 (stereo unspecified)	Apaf-1 act -77.7 | Rh110 interf act inactive | Apaf-1 act conf2 inactive
CCOc1cccc2sc(N(CCCN(C)C)C(=O)c3ccc(S(=O)(=O)N(CC)Cc4ccccc4)cc3)nc12	none
COc1ccc(NC(=O)CN(C)C(=O)C2CSC3(C)CCC(=O)N23)cc1 (stereo unspecified)	none
COc1cccc(NC(=O)C2CCCO2)c1 (stereo unspecified)	Apaf-1 act -114.4 | Rh110 interf act inactive | Apaf-1 act conf2 inactive
COc1ccc(NC(=O)[C@@H]2[C@@H]3C(=O)N(C4CCCCC4)C(=O)[C@@H]3C3c4ccccc4C=CN32)cc1 (stereo partly specified)	none
COc1ccc(Cl)cc1NC(=O)C(C)N1CCN(C/C=C/c2ccccc2)CC1 (stereo unspecified)	none
Cc1[nH]n(-c2ccccc2)c(=S)c1C=NCCCN=Cc1c(C)[nH]n(-c2ccccc2)c1=S	none
CN(C)CCC(c1ccccc1)c1ccccn1 (stereo unspecified)	none
Cc1c(CCOC(=O)CC23CC4CC(CC(C4)C2)C3)sc[n+]1CC(=O)c1ccc(Br)cc1	none
CCCCCCSc1cc(-c2nc3cnccn3c2NCCCC)ccc1OC	none
CCNc1ccccc1CP(=O)(c1ccccc1)c1ccccc1O (stereo unspecified)	none
COc1ccc(CNC(=O)c2c(C)oc3c2C(=O)c2ccccc2C3=O)cc1	none
COc1ccc2cc(C(c3nnnn3C3CCCC3)N3CCc4ccccc4C3)c(=O)[nH]c2c1 (stereo unspecified)	none
Nn1c(SCCOc2ccc(Cl)cc2)nnc1-c1cccnc1	Apaf-1 act -44 | Rh110 interf act inactive | Apaf-1 act conf2 inactive
Oc1ccc(Br)cc1-c1nc2cnccn2c1NC1CCCC1	Apaf-1 act -566 | Rh110 interf act inactive | Apaf-1 act conf2 inactive

Assay outcomes deposited in PubChem by Sanford-Burnham Center for Chemical Genomics.
